NadD block: NadD (S. aureus) enzyme inhibition | purified NadD enzyme, colorimetric absorbance read-out | inhibition, % at 20 µM | 360,000 compounds, 0.78% hits; in the data active = inhibition above about 26%
Rce1 inhib: blocks yeast Ras-converting enzyme; Q03530; yeast membranes, quenched prenylated peptide cleavage fluorescence; calls only; 290,000 compounds, 0.27% hits; AID 2563;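 active = fall in fluorescence gain of 50% or more versus controls, with final raw signal at or below 3038400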;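 note: plate controls were neutral control wells for no effect and wells lacking membranes for full effect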
Target sequence (Q03530 whole entry, looked up): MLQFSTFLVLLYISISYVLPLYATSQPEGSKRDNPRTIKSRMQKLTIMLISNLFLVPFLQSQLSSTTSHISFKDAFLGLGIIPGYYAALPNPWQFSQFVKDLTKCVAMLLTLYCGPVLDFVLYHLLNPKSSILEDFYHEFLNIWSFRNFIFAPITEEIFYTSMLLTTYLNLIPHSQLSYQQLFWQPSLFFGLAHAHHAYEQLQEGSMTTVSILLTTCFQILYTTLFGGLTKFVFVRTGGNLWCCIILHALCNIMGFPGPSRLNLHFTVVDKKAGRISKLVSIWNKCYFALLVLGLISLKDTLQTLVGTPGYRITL
Pemphigus Ab inh: human desmoglein-3 autoantibody binding inhibition | P32926 | DSG3-coupled beads, scFv-anti-DSG3-GFP binding, flow cytometry; active compounds read low | binding (percent of control), % at 10 µM | 310,000 compounds, 0.48% hits | AID 588358;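 active = binding more than 3 SD below its plate's average and above zero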;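 note: hits lower antibody fragment binding to DSG3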
Tb MetRS inh: Trypanosoma brucei MetRS inhibition | purified T. brucei MetRS, ATP depletion, Kinase-Glo luminescence | inhibition, % at 11.9 µM | 360,000 compounds, 0.4% hits | AID 624268;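 active = inhibition above a per-plate cutoff of the control wells' mean inhibition plus 3 SD, cut at about 5.5% in these data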;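 note: 0% = DMSO wells median and 100% = median of wells with control inhibitor compound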
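Dosing: 11.9 µM single point; system: parasite MetRS enzyme; technique: luminescence of leftover ATP; times: 15 min enzyme-compound preincubation, 2 h reaction, 10 min detection, 25 °C; replicates: each compound tested once; read-out basis: percent inhibition relative to median high and low control wells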
HCV core dimer: blocks dimerization of HCV core protein; 300,000 compounds, 0.33% hits; inhibition, % at 5 µM; TR-FRET GST/Flag-core106 dimerization, 1536-well;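 active = inhibition above the mean of all tested compounds plus 3 SD, set per screening campaign, cut at about 45% in these data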
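Assay system: GST-tagged and Flag-tagged HCV core protein residues 1-106 / Times: compound-protein-antibody incubation 4 h at 22.5 °C / Signal: time-resolved FRET, ex 340 nm, em 617 and 671 nm / Evaluation: % inhibition based on acceptor/donor emission ratio / Benchmarks: wells lacking GST-core106 and wells with excess unlabelled core106 / Repeats: singlicate, one well per compound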
NadD conf: NadD (S. aureus) inhibition, single concentration confirmation; inhibition, % at 20 µM; 2,000 compounds, 13% hits; shares compounds with NadD block; AID 624309; purified S. aureus NadD, colorimetric enzyme assay; in the data active = inhibition mostly above about 42%, no sharp cut-off; inactive = mostly below about 42%
Active calls of the source: *; i = inactive; · = not tested or not shown; + = active, no number. Compounds with a hit are over-represented: about 1.9% of the library has one in this group of screens.

SMILES | NadD block | Rce1 inhib | Pemphigus Ab inh | Tb MetRS inh | HCV core dimer | NadD conf
Cc1cc(C(=O)N/N=C/c2ccco2)c2ccccc2n1 | -3 | i | 95 | 0 | 3 | ·
COc1ccc(N=C2S/C(=C\c3ccc(Cl)c([N+](=O)[O-])c3)C(=O)N2CCN(C)C)cc1 | 0 | i | 106 | 0 | 3 | ·
C/C(=N\Nc1ccc(S(=O)(=O)Nc2ccccc2)cc1[N+](=O)[O-])c1ccc(N2CCOCC2)cc1 | 42* | i | 76* | -1 | 0 | 14
COCc1cc(=O)n2[nH]c(-c3ccsc3-n3c(C)ccc3C)cc2n1 | 56* | i | · | 0 | 10 | 43*
N#Cc1nc(-c2ccc(OCc3ccc(Cl)cc3)cc2)oc1NCCCn1ccnc1 | 30* | i | 107 | 0 | -3 | 7
CC(=O)Nc1ccc(C2=NNC(=NCC3CCCO3)SC2)cc1 (configuration not stated) | 5 | · | 103 | -1 | 5 | ·
COc1cc(/C=c2\sc3nc(=O)c(-c4ccccc4)nn3c2=O)ccc1OCCC(C)C | 12 | · | 109 | 0 | 2 | ·
CC(/C=N/NC(=O)c1ccc(CN2c3cccc4cccc(c34)S2(=O)=O)cc1)c1ccccc1 (configuration not stated) | 27 | i | · | 0 | 26 | ·
Cc1sc(NC(=O)Cn2[nH]c(=O)c3ccccc3c2=O)nc1-c1ccccc1 | 26 | i | 100 | 0 | 49* | ·
O=C(/C=C/c1ccc(O)c(O)c1)NC(=O)c1ccccc1O | 1 | i | 98 | 3 | -8 | ·
O=C(Nc1ccccc1)c1nc[nH]c1C(=O)NCCCCCCNC(=O)c1[nH]cnc1C(=O)Nc1ccccc1 | 32* | · | 90 | 0 | · | -1
COc1cc(OC)c(N(C)S(=O)(=O)c2cccc(C(=O)Nc3nnc(C4CC4)s3)c2)cc1Cl | 32* | i | 97 | 0 | 16 | 6
COc1ccc(C2C3C=CCC(c4cccc(-c5ccc(C)cc5)c4)C3C(=O)N2Cc2ccccc2)cc1Cl (configuration not stated) | 36* | i | 98 | 0 | 25 | 12
O=c1cc(N2CCN(c3ccccc3Cl)CC2)[nH]c(=O)n1Cc1ccc(F)cc1 | 1 | i | 85 | -1 | 9 | ·
O=C/C(=C\Nc1ccc(Cl)cn1)c1nc2cc(Cl)ccc2o1 | 38* | i | 107 | 0 | 4 | 8
CN(C)c1ccc(-c2cccc(C3CC=CC4C3C(=O)N(Cc3ccccc3)C4c3ccc4ccccc4c3)c2)cc1 (configuration not stated) | 32* | i | 92 | 0 | 15 | 13
O=C(CSc1nnc(COc2ccc(Cl)cc2Cl)o1)Nc1ccccn1 | 4 | i | · | 1 | 5 | ·
O=[N+]([O-])c1cc(S(=O)(=O)Nc2cccc(Cl)c2)ccc1N/N=C/c1ccc(N2CCOCC2)cc1 | 28* | i | 90 | 0 | 15 | 0
Cc1ccc(CNC(=O)c2ccc(N3CCC4(CC3)CC(c3ccccc3)=NO4)c(NC(=O)c3ccc(Br)cc3)c2)cc1 | 36* | i | 98 | 0 | 7 | 13
Cc1cc(C)c2nc(NNC(=O)c3cc(-c4cccs4)nc4ccccc34)sc2c1 | 51* | i | 95 | -1 | 15 | 2
Fc1ccc(C2CC(c3ccco3)=NN2c2ccccc2)cc1 (configuration not stated) | 7 | i | · | 0 | -2 | ·
Cc1ccccc1C(=O)Nc1nc(-c2cccnc2)cs1 | 30* | i | 81 | 1 | 16 | 14
O=C(N/N=C/c1c[nH]c2ccccc12)c1cc(-c2ccc(-c3ccccc3)cc2)n[nH]1 | 50* | i | · | 1 | 6 | 47*
COc1cc(/C=C2\SC(=O)N(Cc3ccc(Cl)cc3)C2=O)cc([N+](=O)[O-])c1O | 37* | · | 95 | 0 | · | 11
COc1ccc(NC(=O)c2cc(C)nc3ccccc23)cc1S(=O)(=O)N1CCOCC1 | -2 | · | 91 | 0 | · | ·
SMILES | NadD block | Rce1 inhib | Pemphigus Ab inh | Tb MetRS inh | HCV core dimer | NadD conf
COc1ccc(-c2csc(NC(=S)NC(=O)c3cccs3)n2)cc1Br | 25* | i | 108 | 0 | 8 | 3
CC(Nc1nc(=S)nc(Nc2ccc(F)cc2)[nH]1)c1ccccc1 (configuration not stated) | 31* | i | 101 | 0 | 14 | 37
CCCn1c(C(C)Nc2nc(-c3cc(Cl)c(N)c(Cl)c3)cs2)nc2cc(Cl)c(N3CCCCC3)cc21 (configuration not stated) | 33* | i | 101 | 0 | 13 | 22
Cc1cc(NC(=O)c2ccc(NC(=O)C3CCCO3)cc2)ccc1Br (configuration not stated) | -14 | i | 99 | -1 | 0 | ·
CCOC(=O)C(=Cc1c[nH]c2ccc(S(=O)(=O)N(C)C)cc12)C(=O)OCC | -5 | i | 92 | -1 | 1 | ·
COc1ccccc1/C=C/C=C1N=C(/C=C/c2ccc(Cl)cc2)OC/1=O | 32* | i | 119 | -1 | 43 | -3
CN(C)CCN(C(=O)c1ccc2ccccc2c1)c1nc2cc3c(cc2s1)OCCO3 | 5 | i | · | 0 | -7 | ·
Cc1sc2ncnc(NCc3cccnc3)c2c1C | -6 | i | 89 | 0 | -4 | ·
Cc1cc(C(=O)OCC(=O)N2CC(C)OC(C)C2)c2ccccc2n1 (configuration not stated) | 1 | i | 101 | 0 | -4 | ·
Cc1ccc(NC(=O)Nc2nc3ccccc3s2)cc1NC(=O)Nc1nc2ccccc2s1 | 28* | i | 92 | -1 | 4 | 8
CC1Cc2ccccc2N1Cc1nc2scc(-c3cccs3)c2c(=O)[nH]1 (configuration not stated) | 46* | i | · | 0 | 55* | -4
Cc1ccccc1NC(=O)Cn1cnc2c(oc3nc4c(cc32)COC(C)(C)C4)c1=O | -3 | i | 106 | 0 | -4 | ·
Cc1ccc(/C=c2/sc3n(c2=O)CCCN=3)o1 | 1 | i | 105 | -1 | -8 | ·
NS(=O)(=O)c1ccc(N/C=C\C(=O)c2ccc(F)cc2)cc1 | -2 | i | 71 | -1 | 2 | ·
CC(=O)N[C@@H]1C=C[C@@H](CC(=O)NCc2ccc(Cl)cc2)O[C@@H]1CO | · | · | · | 0 | · | ·
O=C(c1cccnc1)C1CCCN(Cc2nc(Cc3ccccc3F)no2)C1 (configuration not stated) | 1 | i | 105 | 0 | 0 | ·
CC(C)NC(=O)Nc1nnc([C@H]2C[C@H](O)[C@@H](CO)O2)s1 | -1 | · | · | 0 | · | ·
CC(C)Sc1ccc(C(=O)Nc2ccc(F)cc2F)cn1 | -1 | i | 68* | -1 | -3 | ·
COc1ccc(NC(=O)CN(C)C(=O)CCCc2c[nH]c3ccccc23)cc1 | -5 | i | 98 | 0 | -9 | ·
Cc1ccc(-c2cc(C(F)F)n3ncc(C(=O)Nc4c(C)nn(Cc5ccccc5Cl)c4C)c3n2)cc1 | 33* | i | · | 0 | 46* | -2
